The list is not random: actives were taken first. Their share in the collection is about 3.9%.
SR-BI HDL uptake = inhibitors of mouse SR-BI mediated HDL lipid uptake; ldlA[mSR-BI] CHO cells, DiI-HDL uptake fluorescence, 3 h; inhibition, % at 12.5 µM; hit rate 0.96% among 320,000; AID 488896;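 active means mean replicate inhibition of at least 70% and a set share of replicates each scoring 70 or more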
ABCB6 inh 2 = inhibitors of human ABC transporter ABCB6; K562-ABCB6 porphyrin accumulation, flow cytometry, 1 h; hits give low values; fluorescence ratio to DMSO, % at 10 µM; hit rate 0.19% among 360,000; AID 602162;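 active means fluorescence ratio to DMSO below 75%, the collection mean minus 3 SD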;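 further: signal is porphyrin accumulated inside mitochondria; lower ratio means ABCB6 inhibition with less porphyrin fluorescence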
AHR act = activators of human aryl hydrocarbon receptor; hit rate 2.5% among 320,000; AHR-responsive luciferase reporter cells, luminescence; AID 2796; activation, % at 5 µM; in the data active means activation above about 47%
SR-BI uptake up = enhances SR-BI lipid uptake from DiI-HDL; AID 504775; hit rate 0.096% among 320,000; CHO ldlA[mSR-BI] cells, DiI-HDL uptake fluorescence, 3 h; 100 = double the neutral-control signal; activation, % at 12.5 µM;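 active means mean replicate activation of at least 60% and every replicate at or above 60%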
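Material: SR-BI-overexpressing, LDLR-lacking CHO cells | Dosing: Single compound concentration, delivered by pin transfer | Probe or stimulus: Labelled HDL, 10 µg/mL | Signal: Bottom-read cell fluorescence after medium removal, ex 550/em 595 nm | Schedule: 3 h, 37 °C | Evaluation: HDL uptake via cellular fluorescence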
FXN GAA850 act = increases GAA850 frataxin promoter reporter activity | HEK293 lucGAA850 FXN promoter luciferase reporter, 24 h; percent of 10 µM SAHA response | activation, % at 6 µM | hit rate 0.56% among 360,000 | AID 540364;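 active means activation above the average of all compounds screened plus 3 SD, cutoff fixed separately per campaign, cut at about 7.5% in these data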
HIF act = HIF pathway transcriptional activation; U2OS HRE-luciferase reporter, luminescence; normalized: DMSO 0%, desferrioxamine 100%; activation, % at 7.5 µM (by protocol); hit rate 0.32% among 300,000; AID 1910;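 active means mean activation of at least 10% of the iron chelator positive control signal, with at least half of replicates also reaching 10%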
Hits are given with their value; 0 = inactive; - = no result shown.

SMILES	SR-BI HDL uptake	ABCB6 inh 2	AHR act	SR-BI uptake up	FXN GAA850 act	HIF act
CC1(C)C2CC=C(/C=N/NC(=S)Nc3cccnc3)C1C2 (centres undefined)	0	0	65.1	0	0	0
CCOC(=O)c1cc(-c2ccc(OC)cc2)nc2c1c(C)nn2CCC#N	73.9	0	0	0	0	0
Cc1ccc(NC(=O)CSc2nnc(Cc3cccn3C)n2-c2ccc(F)cc2)cc1	0	0	0	0	0	0
COc1ccc(NC(=O)Nc2cc(C)ccc2F)cc1OC	0	0	52.4	0	0	0
CC(C)(C)n1nc2c(c1NC(=O)Cc1ccc([N+](=O)[O-])cc1)CS(=O)(=O)C2	0	0	0	0	0	0
COc1cc(NC(=S)NCCc2c[nH]c3ccccc23)c(OC)cc1Cl	73	0	0	0	0	0
COc1ccc(N=Cc2oc3ccc4ccccc4c3c2O)cc1	0	0	58	0	0	0
Cn1nc(C(F)(F)F)c2cc(C(=O)Nc3ccc(Cl)cc3)sc21	83	0	64	0	0	0
c1ccc2c(c1)OCC(c1csc3ncnc(N4CCOCC4)c13)O2 (centres undefined)	0	0	0	0	0	0
c1cncc(-c2nnc(-c3ccco3)o2)c1	0	0	0	0	0	0
CCCc1ccc2oc(C(=O)N(C)Cc3nccs3)c(C)c2c1	0	0	0	0	0	0
COc1ccc(NC(=O)c2[nH]c(C)c(C(C)=O)c2C)cc1S(=O)(=O)N1CCOCC1	0	0	0	0	0	0
Cn1ccsc1=NC(=O)c1ccc(S(C)(=O)=O)cc1	0	0	0	0	0	0
Cc1ccc(S(=O)(=O)N2[C@@H](c3ccc(C(C)C)cc3)C(C(=O)O)=C[C@H]2C(C)(C)C)cc1	0	0	0	0	0	-
Cc1cccc(N(C(=O)Nc2ccc(Cl)cc2)C2=NCC(C)S2)n1 (centres undefined)	0	0	0	0	0	0
NC(=O)C1CCCN(C(=O)c2cccc(S(=O)(=O)N3CCCCCC3)c2)C1 (centres undefined)	0	0	0	0	0	-
O=C(c1ccc(OC2CCN(CCc3ccccc3)CC2)cc1)N1CCCC(CCCO)C1 (centres undefined)	0	0	0	0	0	44
COc1ccc(N(CCCN2C(=O)c3cccc4cccc(c34)C2=O)C(=O)c2ccncc2)cc1	0	0	76.1	0	0	0
O=C(CCNS(=O)(=O)c1c(Cl)cccc1Cl)N1CCCC1	0	0	0	0	0	-
COc1cc(C2=NC(CO)(CO)CO2)cc(OC)c1OC	0	0	0	448	0	0
O=C(NCCSc1c[nH]c2ccccc12)c1ccc(Br)o1	0	0	0	0	0	16
COc1ccc(C(=O)NC(=S)NNC(=O)c2ccc(O)cc2)cc1[N+](=O)[O-]	0	0	0	0	0	0
CCOc1ccc(OCC)c(NC(=O)CN(c2ccc(C)cc2)S(=O)(=O)c2c(C)noc2C)c1	0	0	62.5	0	0	0
Cc1ccc(C(=O)NCCNc2ccc([N+](=O)[O-])cc2C(F)(F)F)cc1	0	0	0	0	0	0
CC1(C)Oc2ccc(NC(=O)C3COc4ccccc4O3)cc2O1 (centres undefined)	0	0	0	-	0	0
SMILES	SR-BI HDL uptake	ABCB6 inh 2	AHR act	SR-BI uptake up	FXN GAA850 act	HIF act
CCOc1cc(N2CCOCC2)c(OCC)cc1NC(=O)c1ccccc1C	0	0	0	0	0	0
COc1ccc(Cc2nc(-c3ccc(Br)o3)no2)cc1OC	0	0	47	0	0	0
Cc1ccc2[nH]c(C(=O)Nc3ccc(F)cc3)cc2c1	0	0	0	0	0	0
O=C(CSc1nnc2c(Cl)cc(Cl)cn12)N1CCN(c2ccc(F)cc2)CC1	0	0	0	0	0	0
COc1ccc2sc(N(CCCN(C)C)C(=O)c3ccc(S(=O)(=O)N4CCc5ccccc5C4)cc3)nc2c1	0	0	0	0	0	0
C/C(=N\Nc1nc(Cl)c(Cl)cc1Cl)c1ccc(S(=O)(=O)NCc2ccco2)cc1	0	0	49	0	0	0
COc1ccc(CCNc2ncccc2C#N)cc1OC	0	0	0	0	0	0
Cc1ccc(C(=O)NC(=S)Nc2ccc(-c3cc4ccccc4oc3=O)cc2)c(C)c1	82.0	0	0	0	0	0
COc1ccccc1CCC(=O)OCC(=O)Nc1c(Br)cc(C)cc1Br	-	0	0	-	0	0
O=C(COC(=O)c1cc(S(=O)(=O)N2CCCCC2)ccc1Cl)NC1CCCCC1	-	0	-	-	0	-
COc1cc(/C=N/Nc2snc(SC)c2C#N)ccc1O	0	0	73	0	0	0
CC(=O)NCCOc1nc(N(C)C)nc(N2CCOCC2)n1	0	0	0	0	0	0
COc1ccccc1NC(=O)c1ccc(NC(=O)C2CC2)cc1	0	0	-	0	0	-
c1cnc2c(OCc3cn4cccnc4n3)cccc2c1	0	0	71	0	0	-
COc1ccc(Br)cc1CNC(=O)c1ccc2c(c1)N(C)CCS2	0	0	49	0	0	0
CCN(CC)c1ncnc2c1[nH]c1ccccc12	0	0	65	0	0	0
CC(=O)N1CCN(C(=O)c2ccc3c(c2)S(=O)(=O)c2ccccc2C3=O)CC1	0	0	0	0	0	0
COc1cccc(-c2nn(-c3ccccc3)cc2CN(C)C(C)c2ccon2)c1 (centres undefined)	0	0	68	0	0	0
O=C1CCCC2=C1C(c1ccccc1)CC(=O)N2c1ccc(F)cc1F (centres undefined)	0	0	0	0	0	0
COc1ccc(-n2cc(-c3ccccc3)[nH]c2=S)cc1	0	0	55	0	0	0
CC1CCN(C2=C(NS(=O)(=O)c3ccccc3)C(=O)c3ccccc3C2=O)CC1	-	0	0	-	0	0
O=C(NCCNc1ccc([N+](=O)[O-])cc1C(F)(F)F)c1ccccc1F	0	0	59.3	0	0	0
CCN(CCCNC(=O)CCNC(=O)Cn1ccc2ccccc2c1=O)c1ccccc1	0	0	-	0	0	32
CC(C)(C)CC(=O)Nc1nnc(-c2cccs2)s1	0	0	49.9	0	0	0
CS(=O)(=O)NCC(c1cccnc1)N1CCN(c2ccccc2F)CC1 (centres undefined)	-	0	0	-	0	0
SMILES	SR-BI HDL uptake	ABCB6 inh 2	AHR act	SR-BI uptake up	FXN GAA850 act	HIF act
CCOc1ccc(NC(=O)c2cccc3ccccc23)cc1	0	0	0	0	0	0
CC(=O)c1c(C)[nH]c(C(=O)Nc2cccc(S(=O)(=O)N3CCCC3)c2)c1C	73.7	0	0	0	0	-
CN(C(=O)COC(=O)c1cc(S(=O)(=O)N2CCCCC2)ccc1Cl)c1ccccc1	71.7	0	0	0	0	-
O=C(O)c1cc([N+](=O)[O-])cc2ccccc12	0	0	-	89.8	0	-
CC1=NN(c2ccccc2)C(=O)/C1=C/c1ccc[nH]1	0	0	85	0	0	0
O=C(NCCN1CCOCC1)C(=O)NCC1OCCN1S(=O)(=O)c1ccc(Br)cc1 (centres undefined)	0	0	0	0	0	0
Cc1[nH]c2ccccc2c1SCC(=O)N1CCCCC1	0	0	0	0	0	0
COc1ccc(CC(=O)Nc2ccc(-c3noc(COc4ccccc4C)n3)cc2)cc1	0	0	0	0	0	0

Screening results: PubChem, several laboratories
